Data: ChEMBL document CHEMBL1759942, “Synthesis and biological activity of 2-(bis((1,3,4-oxadiazolyl/1,3,4-thiadiazolyl)methylthio)methylene)malononitriles” (2011)
In brackets after ≈: the same amount, converted by molar mass.

Columns and labels:
Format in all cases: functional
[1] = tested on: Radical scavenging activity; assay: Antioxidant activity against DPPH free radical scavenging activity at 100 uM after 20 mins by spectrophotometric analysis at pH 7.5
How it was run: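 DPPH assay: compound solutions at 100 were added to DPPH at 100 in dioxane/methanol and held at ambient temperature for 20 min. Absorbance was read at 517 nm, and the test–control difference was expressed as percent DPPH radical scavenging.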

[2] = Antioxidant activity against nitric oxide scavenging activity at 100 uM after 120 mins by spectrophotometric analysis at pH 7.4
How it was run: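 Nitric oxide scavenging: test compounds at 100 in dioxane/methanol were incubated at 25 °C for 120 min, with a solvent-only control. At intervals, 0.5 ml samples were mixed with an equal volume of Griess reagent (1% sulfanilamide, 0.1% N-naphthylethylenediamine dihydrochloride, 2% o-phosphoric acid). Absorbance of the azo chromophore was then measured.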

[3] = tested on: Klebsiella pneumoniae; assay: Antibacterial activity against Klebsiella pneumoniae assessed as zone of inhibition at 100 ug/ml after 24 hrs by disc diffusion method; details: read-out: DIZ
How it was run: (§1)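 Agar disc diffusion on nutrient agar plates pre-inoculated separately with each bacterium. Sterile 6 mm paper discs were moistened with compound solution in DMSO at 100 or 200 per disc and placed on the plates. Plates were incubated at 37 °C, and growth-inhibition zone diameter was measured after 24 h. Chloramphenicol served as the reference drug.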

[4] = tested on: Curvularia lunata; assay: Antifungal activity against Curvularia lunata assessed as zone of inhibition at 200 ug/ml after 48 hrs by disc diffusion method; details: read-out: DIZ
How it was run: (§2)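 Fungi were grown on potato dextrose agar at 25 °C for 3 days, and spore suspensions were adjusted to 10⁶ spores/ml. In the disc diffusion test, inoculated plates received 6 mm paper discs moistened with compound in DMSO at 100 or 200 per disc. Plates were incubated at 37 °C, and inhibition zone diameter was read at 48 h. Ketoconazole was the standard.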

[5] = tested on: Aspergillus niger; assay: Antifungal activity against Aspergillus niger assessed as zone of inhibition at 100 ug/ml after 48 hrs by disc diffusion method; details: read-out: DIZ; how it was run: as §2
[6] = tested on: Fusarium solani; assay: Antifungal activity against Fusarium solani assessed as zone of inhibition at 100 ug/ml after 48 hrs by disc diffusion method; details: read-out: DIZ; how it was run: as §2
[7] = tested on: Staphylococcus aureus; assay: Antibacterial activity against Staphylococcus aureus assessed as zone of inhibition at 200 ug/ml after 24 hrs by disc diffusion method; details: read-out: DIZ; how it was run: as §1
[8] = tested on: Staphylococcus aureus; assay: Antibacterial activity against Staphylococcus aureus assessed as zone of inhibition at 100 ug/ml after 24 hrs by disc diffusion method; details: read-out: DIZ; how it was run: as §1
[9] = tested on: Bacillus subtilis; assay: Antibacterial activity against Bacillus subtilis assessed as zone of inhibition at 100 ug/ml after 24 hrs by disc diffusion method; details: read-out: DIZ; how it was run: as §1
[10] = tested on: Fusarium solani; assay: Antifungal activity against Fusarium solani assessed as zone of inhibition at 200 ug/ml after 48 hrs by disc diffusion method; details: read-out: DIZ; how it was run: as §2
[11] = tested on: Escherichia coli; assay: Antibacterial activity against Escherichia coli assessed as zone of inhibition at 200 ug/ml after 24 hrs by disc diffusion method; details: read-out: DIZ; how it was run: as §1
[12] = tested on: Curvularia lunata; assay: Antifungal activity against Curvularia lunata assessed as zone of inhibition at 100 ug/ml after 48 hrs by disc diffusion method; details: read-out: DIZ; how it was run: as §2
[13] = tested on: Escherichia coli; assay: Antibacterial activity against Escherichia coli assessed as zone of inhibition at 100 ug/ml after 24 hrs by disc diffusion method; details: read-out: DIZ; how it was run: as §1
[14] = tested on: Bacillus subtilis; assay: Antibacterial activity against Bacillus subtilis assessed as zone of inhibition at 200 ug/ml after 24 hrs by disc diffusion method; details: read-out: DIZ; how it was run: as §1
[15] = tested on: Aspergillus niger; assay: Antifungal activity against Aspergillus niger assessed as zone of inhibition at 200 ug/ml after 48 hrs by disc diffusion method; details: read-out: DIZ; how it was run: as §2
[16] = tested on: Klebsiella pneumoniae; assay: Antibacterial activity against Klebsiella pneumoniae assessed as zone of inhibition at 200 ug/ml after 24 hrs by disc diffusion method; details: read-out: DIZ; how it was run: as §1
[17] = tested on: Staphylococcus aureus; assay: Antibacterial activity against Staphylococcus aureus after 24 hrs by microdilution method
How it was run: (§3)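 MIC by microdilution susceptibility testing in tubes. Incubation was at 36 °C for 24 h (bacteria) or 48 h (fungi). MIC was recorded as the lowest compound concentration giving no turbidity, i.e. no visible growth. Chloramphenicol was the antibacterial reference and ketoconazole the antifungal standard.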

[18] = tested on: Fusarium solani; assay: Antifungal activity against Fusarium solani after 48 hrs by microdilution method; how it was run: as §3
[19] = tested on: Klebsiella pneumoniae; assay: Antibacterial activity against Klebsiella pneumoniae after 24 hrs by microdilution method; how it was run: as §3
[20] = tested on: Curvularia lunata; assay: Antifungal activity against Curvularia lunata after 48 hrs by microdilution method; how it was run: as §3
[21] = tested on: Bacillus subtilis; assay: Antibacterial activity against Bacillus subtilis after 24 hrs by microdilution method; how it was run: as §3
[22] = tested on: Aspergillus niger; assay: Antifungal activity against Aspergillus niger after 48 hrs by microdilution method; how it was run: as §3
[23] = tested on: Escherichia coli; assay: Antibacterial activity against Escherichia coli after 24 hrs by microdilution method; how it was run: as §3

Row | MIC [17] | MIC [18] | MIC [19] | MIC [20] | Compound | inhibition [1] | inhibition [2] | zone of inhibition at 100 µg/mL [3] | zone of inhibition at 200 µg/mL [4] | zone of inhibition at 100 µg/mL [5] | zone of inhibition at 100 µg/mL [6] | zone of inhibition at 200 µg/mL [7] | zone of inhibition at 100 µg/mL [8] | zone of inhibition at 100 µg/mL [9] | zone of inhibition at 200 µg/mL [10] | zone of inhibition at 200 µg/mL [11] | zone of inhibition at 100 µg/mL [12] | zone of inhibition at 100 µg/mL [13] | zone of inhibition at 200 µg/mL [14] | zone of inhibition at 200 µg/mL [15] | zone of inhibition at 200 µg/mL [16] | also measured
1 |  |  |  |  | O=C1O[C@H]([C@@H](O)CO)C(O)=C1O | 95.3% | 94.9% |  |  |  |  |  |  |  |  |  |  |  |  |  |  | 
2 |  |  |  |  | N#CC(C#N)=C(SCc1nnc(-c2ccc(Cl)cc2)o1)SCc1nnc(-c2ccc(Cl)cc2)o1 | 73.7% | 72.5% | 8 mm | 19 mm | 14 mm | 20 mm | 20 mm | 16 mm | 13 mm | 22 mm | 11 mm | 16 mm | 8 mm | 16 mm | 17 mm | 12 mm | 
3 | 200 µg/mL (≈ 408 µM) | 100 µg/mL (≈ 204 µM) | 200 µg/mL (≈ 408 µM) | 100 µg/mL (≈ 204 µM) | N#CC(C#N)=C(SCc1nnc(-c2ccccc2)s1)SCc1nnc(-c2ccccc2)s1 | 26.3% | 25.8% | 23 mm | 28 mm | 21 mm | 25 mm | 26 mm | 24 mm | 23 mm | 28 mm | 24 mm | 26 mm | 21 mm | 27 mm | 24 mm | 24 mm | MIC [21]: 100 µg/mL (≈ 204 µM); MIC [22]: 100 µg/mL (≈ 204 µM); MIC [23]: 200 µg/mL (≈ 408 µM)
4 |  |  |  |  | Cc1ccc(-c2nnc(CSC(SCc3nnc(-c4ccc(C)cc4)o3)=C(C#N)C#N)o2)cc1 | 52.5% | 54.3% |  | 14 mm | 10 mm | 15 mm | 13 mm | 10 mm | 10 mm | 17 mm |  | 13 mm |  | 12 mm | 11 mm | 11 mm | 
5 |  |  |  |  | N#CC(C#N)=C(SCc1nnc(-c2ccccc2)o1)SCc1nnc(-c2ccccc2)o1 | 63.5% | 65.4% | 9 mm | 17 mm | 12 mm | 18 mm | 14 mm | 12 mm | 12 mm | 21 mm | 10 mm | 15 mm | 8 mm | 16 mm | 14 mm | 12 mm | 
6 | 100 µg/mL (≈ 179 µM) | 50 µg/mL (≈ 89.4 µM) | 200 µg/mL (≈ 357 µM) | 50 µg/mL (≈ 89.4 µM) | N#CC(C#N)=C(SCc1nnc(-c2ccc(Cl)cc2)s1)SCc1nnc(-c2ccc(Cl)cc2)s1 | 30.2% | 29.4% | 23 mm | 34 mm | 26 mm | 30 mm | 35 mm | 32 mm | 30 mm | 32 mm | 26 mm | 32 mm | 25 mm | 32 mm | 29 mm | 25 mm | MIC [21]: 50 µg/mL (≈ 89.4 µM); MIC [22]: 100 µg/mL (≈ 179 µM); MIC [23]: 200 µg/mL (≈ 357 µM)
7 |  |  |  |  | CCOC(=O)CSC(SCC(=O)OCC)=C(C#N)C#N | 46.3% | 45.8% |  | 15 mm | 9 mm | 13 mm | 14 mm | 10 mm | 12 mm | 15 mm | 9 mm | 12 mm | 7 mm | 14 mm | 12 mm | 8 mm | 
8 |  |  |  |  | Cc1ccc(-c2nnc(CSC(SCc3nnc(-c4ccc(C)cc4)s3)=C(C#N)C#N)s2)cc1 | 21.6% | 22.3% | 18 mm | 26 mm | 18 mm | 23 mm | 25 mm | 19 mm | 19 mm | 25 mm | 24 mm | 25 mm | 17 mm | 24 mm | 21 mm | 22 mm | 

Row | Compound | MIC [17] | MIC [18] | MIC [19] | MIC [20] | inhibition [1] | inhibition [2] | zone of inhibition at 100 µg/mL [3] | zone of inhibition at 200 µg/mL [4] | zone of inhibition at 100 µg/mL [5] | zone of inhibition at 100 µg/mL [6] | zone of inhibition at 200 µg/mL [7] | zone of inhibition at 100 µg/mL [8] | zone of inhibition at 100 µg/mL [9] | zone of inhibition at 200 µg/mL [10] | zone of inhibition at 200 µg/mL [11] | zone of inhibition at 100 µg/mL [12] | zone of inhibition at 100 µg/mL [13] | zone of inhibition at 200 µg/mL [14] | zone of inhibition at 200 µg/mL [15] | zone of inhibition at 200 µg/mL [16] | also measured
9 | CC(=O)N1CCN(c2ccc(OCC3COC(Cn4ccnc4)(c4ccc(Cl)cc4Cl)O3)cc2)CC1 (stereo not given) [KETOCONAZOLE] |  | 12.5 µg/mL (≈ 23.5 µM) |  | 6.25 µg/mL (≈ 11.8 µM) |  |  |  | 44 mm | 36 mm | 38 mm |  |  |  | 42 mm |  | 41 mm |  |  | 39 mm |  | MIC [22]: 6.25 µg/mL (≈ 11.8 µM)
10 | O=C(N[C@H](CO)[C@H](O)c1ccc([N+](=O)[O-])cc1)C(Cl)Cl [CHLORAMPHENICOL] | 6.25 µg/mL (≈ 19.3 µM) |  | 12.5 µg/mL (≈ 38.7 µM) |  |  |  | 42 mm |  |  |  | 39 mm | 35 mm | 38 mm |  | 44 mm |  | 40 mm | 41 mm |  | 45 mm | MIC [21]: 6.25 µg/mL (≈ 19.3 µM); MIC [23]: 6.25 µg/mL (≈ 19.3 µM)
